Only some compounds are listed: those with a hit (about 3.5% of all), similar ones and a draw of the others.
MrgX1 allo act: allosterically activates human MrgX1 receptor signaling | Q96LB2 | MrgX1-HEK293, Fluo-4 calcium flux, FDSS; hits give high values | B-score at 10 µM | 0.63% of 310,000 active | AID 588675;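 active means plate-corrected calcium response at least 3 library SD above typical, normal starting fluorescence, not activating the receptor alone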;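 further: compound read alongside a low EC10 to EC30 dose of BAM8-22 agonist; peak minus trough fluorescence over baseline measured at the second addition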
Target sequence (Q96LB2 whole entry, looked up): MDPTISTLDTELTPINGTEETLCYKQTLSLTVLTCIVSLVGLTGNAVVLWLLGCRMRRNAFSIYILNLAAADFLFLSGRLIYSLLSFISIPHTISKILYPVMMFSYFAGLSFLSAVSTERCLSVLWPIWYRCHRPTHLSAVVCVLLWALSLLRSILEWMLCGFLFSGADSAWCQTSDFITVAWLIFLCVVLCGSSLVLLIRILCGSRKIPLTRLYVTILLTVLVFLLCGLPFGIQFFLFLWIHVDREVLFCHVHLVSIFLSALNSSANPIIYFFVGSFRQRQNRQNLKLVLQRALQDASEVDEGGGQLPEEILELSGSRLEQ
MrgX1 agonist: human MrgX1 receptor agonism, primary screen | Q96LB2 | MrgX1-HEK293 cells, Fluo-4 calcium fluorescence, agonist mode; hits give high values | B-score at 10 µM | 0.44% of 310,000 active | AID 588627;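 active means calcium response B-score plate-corrected fluorescence ratio at least 3 library SD, with starting fluorescence B-score inside 5 SD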
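Assay system: MrgX1-expressing HEK293 cells / Amount: fifteen thousand cells per well / Doses: test compound in the initial addition of three / Timing: cells plated overnight, dye loaded 0.5 h 37 °C, 0.5 h room temperature / Technique: kinetic calcium dye fluorescence, Fluo-4 NW / Control set: positive and negative controls per plate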
RGS4 act: potentiators or activators of RGS4; HEK293 M3R/inducible RGS4, carbachol calcium flux Fluo4; hits give low values; 0.92% of 310,000 active; B-score at 10 µM;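 active means B-score of the integrated calcium signal more than 4 SD below the library mean, with starting fluorescence not abnormally high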;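 further: negative B-score means reduced calcium response which marks RGS4 activation or potentiation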
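Detection: kinetic calcium fluorescence imaging with Fluo4-AM dye, 2 µM / Material: HEK293 cells with stable M3R and inducible RGS4 / Schedule: recording 10 s baseline at 1 Hz, 100 s post-agonist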
RGS4 block: inhibitors of human RGS4. P49798. HEK293 M3R/RGS4 inducible, Fluo-4 calcium flux; hits give high values; triggered by carbachol at its EC20. B-score at 10 µM. 0.45% of 310,000 active. AID 463165;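 active means B-score, a plate-corrected calcium signal, over three deviations above library mean, with baseline fluorescence within five deviations of library mean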;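 further: RGS4 expression induced by doxycycline in cells with stable M3 receptor; B-score is computed from the integrated fluorescence ratio over baseline after carbachol; higher B-score means a larger calcium signal and so more RGS4 inhibition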
Target sequence (P49798 whole entry, looked up): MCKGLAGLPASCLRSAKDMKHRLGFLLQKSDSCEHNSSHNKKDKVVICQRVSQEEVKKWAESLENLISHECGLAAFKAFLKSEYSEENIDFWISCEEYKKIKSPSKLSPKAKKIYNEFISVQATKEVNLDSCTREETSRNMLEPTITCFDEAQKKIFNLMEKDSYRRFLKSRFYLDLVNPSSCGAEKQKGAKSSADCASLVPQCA
MrgX1 antagonist: human MrgX1 receptor antagonism, primary screen. Q96LB2. MRGX1-HEK293 calcium flux, Fluo-4, BAM8-22 antagonism; hits give low values. B-score at 10 µM. 1.3% of 310,000 active. AID 588676;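 active means calcium-response B-score plate-corrected more than 3 library SD below zero, starting fluorescence within 5 deviations, no agonist response on first addition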;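 further: peak minus trough fluorescence over baseline after final BAM8-22 challenge near maximal dose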
Hits are given with their value; . = inactive; / = not tested or not shown.

SMILES	MrgX1 allo act	MrgX1 agonist	RGS4 act	RGS4 block	MrgX1 antagonist
Cc1ccc(-c2nc3ccccc3[nH]2)cc1NC(=S)NC(=O)c1ccccc1Br	.	.	-7.09	.	.
Cc1cc(NS(=O)(=O)c2ccc(Nc3nc(-c4sc(NC(=O)c5ccccc5)nc4C)cs3)cc2)no1	.	.	-11.3	.	.
CCCC(C(=O)NC1=NCCS1)c1ccccc1 (stereo not given)	.	.	.	.	.
COC(=O)C1CCCCN1C(=O)c1ccc2oc(Cc3ccccc3)nc2c1 (stereo not given)	.	.	.	.	-5.3
CC(=O)Nc1ccccc1OCC(=O)c1cc(C)n(Cc2cccs2)c1C	.	47.6	.	.	.
CCN(CC)CCOC(=O)c1ccc(NC(=O)CCCN2C(=O)/C(=C\c3cccs3)SC2=S)cc1	.	.	-7.6	.	.
O=C(O)CCn1c(SCc2cccc3ccccc23)nc2ccccc21	.	.	.	.	.
O=C(N/N=C/C(Br)=C/c1ccccc1)c1ccccc1F	7	.	.	.	.
CCOc1cc(S(=O)(=O)N(CC)CC)ccc1Cl	.	.	.	.	.
CCCCC1CCC(C(=O)N(CCCC)c2c(N)n(CCCC)c(=O)[nH]c2=O)CC1 (stereo not given)	.	.	.	.	.
CC(Oc1ccc(Cl)cc1)C(=O)NNC(=S)NC(=O)c1ccco1 (stereo not given)	.	90	.	.	.
COc1nc(NCCc2ccc(OC)c(OC)c2)nc(OC)n1	.	.	.	.	.
Cc1ccc(N2C(=O)C3C=NNC3C2=O)cc1 (stereo not given)	.	.	.	.	-5
Cc1ccc(/C=N/NC(=O)c2cccc(S(=O)(=O)Nc3ccccc3Cl)c2)s1	10.6	.	.	.	.
CC(C)C[C@H]1CN=C(Nc2ccccc2)N1CC1CCCCCC1	.	.	/	/	.
Cc1cccc(N2C(=O)c3ccc(C(=O)Nc4ccccn4)cc3C2=O)c1	.	.	.	.	.
CCSc1nc(C(F)(F)F)cc(=O)n1-c1ccccc1	.	.	.	.	.
CC1CCN(c2ccccc2NC(=O)c2cc3ccccc3o2)CC1	.	.	-7.4	.	.
COCCn1c(SC(C)C(=O)Nc2ccc(N3CCOCC3)cc2)nnc1-c1ccncc1 (stereo not given)	.	.	.	.	.
COc1ccc(-c2ccc(/C=C3/C(=N)N4C(C)=CSC4=NC3=O)o2)c([N+](=O)[O-])c1	.	29	.	.	.
CC#CCCc1nc2ccccc2c(=O)n1N	.	.	.	.	-6
Cc1cccc(C)c1Nc1nnc(SCC(=O)c2ccc(Br)s2)s1	.	.	-7.7	.	.
CCOC(=O)C1(CCCc2ccccc2)CCN(C(=O)CN2C(=O)CSC2=O)CC1	.	.	.	.	.
Cc1ccc(S(=O)(=O)N2CCC(=O)N(C(COCc3cccc(C)c3)Cc3ccccc3)CC2)cc1 (stereo not given)	.	.	.	.	.
CC/C(=C\c1oc2cc3ccccc3cc2[n+]1CC)Nc1ccccc1	.	27	.	.	.
SMILES	MrgX1 allo act	MrgX1 agonist	RGS4 act	RGS4 block	MrgX1 antagonist
O=c1cc(N2CCCCC2)c(-c2ccccc2)nn1Cc1ccccc1Cl	.	.	-7.1	.	.
COc1ccccc1CN1CC(C(=O)NCc2nccn2C)CCC1=O (stereo not given)	.	.	.	.	.
COc1ccc(OCc2n(CC(=O)OC3CC(C)CCC3C(C)C)c3ccccc3[n+]2C)cc1 (stereo not given)	.	.	.	.	-14.3
Cc1ccc(-c2nc3ccccc3nc2-c2ccccc2)cc1	.	.	.	.	.
O=C(Cc1ccccc1)Nc1cccc(-c2nnc(-c3ccco3)o2)c1	.	.	.	.	.
Cc1oc(-c2ccccc2Cl)nc1CN1CCCCC1c1cccnc1 (stereo not given)	.	40.6	.	.	.
NC(=O)c1ncc(C(F)(F)F)cc1Oc1ccc(C(F)(F)F)cc1	.	.	.	.	.
O=Cc1cc(Br)c(OC(=O)N2CCOCC2)c(Br)c1	.	27	.	.	.
Cc1ccc2nc(N3C(=O)C(O)=C(C(=O)c4cc5ccccc5o4)C3c3cccs3)sc2c1 (stereo not given)	.	.	.	.	-5.65
COC(=O)C1=C[C@@H](C(=O)OC)[C@@H]2C3=C(C(=O)C2(C)C)[C@H](c2ccccc2)[C@@H]2C(=O)N(C)C(=O)[C@@H]2[C@@H]3C1	.	.	.	.	.
N#C/C(=C\c1ccc2c(c1)OCO2)C(N)=S	7.5	.	.	.	.
CCOC(=O)CN(C(=O)CNC(=O)c1ccco1)C(C(=O)NC1CCCC1)c1ccccc1OCC (stereo not given)	.	.	.	.	-5.4
c1ccc(-c2ccc(CN3CCN(c4ncccn4)CC3)cc2)cc1	.	.	-7	.	.
CCOC(=O)C1=C(COC(=O)/C=C/c2ccccc2Cl)NC(=O)NC1C (stereo not given)	8.47	.	.	.	.
CC(=O)N1CCOc2ccc(S(=O)(=O)N3CCC(C(=O)Nc4cc(C)ccc4C)CC3)cc21	.	.	.	.	.
CN(C)[C@@H]1CCC[C@H]1OC(=O)C(c1ccccc1)c1ccccc1	.	.	.	.	.
Cn1ncc([N+](=O)[O-])c1C(=O)N/N=C/c1cccc([N+](=O)[O-])c1	.	.	.	.	-5.4
Cc1cc(C)nc(S/C=C/C(=O)c2ccc(F)cc2)n1	.	.	.	.	.
N#Cc1c(N(CCO)CCO)nc(N)c2c(N)nc3c(c12)CC(=O)N3Cc1cccs1	.	.	.	.	-4.5
CCCc1ccc(/C=C2\C(=O)c3ccccc3C(O)=C2C(=O)OCC)cc1	.	.	.	.	-7
COCCNC(=S)NNc1ccccc1[N+](=O)[O-]	.	.	.	.	-5.12
S=C(NCCc1ccccc1)N/N=C/C1CCCCC1	9.1	.	.	.	.
CCOc1ccc(S(=O)(=O)NCCC(=O)NCc2cccnc2)cc1	.	.	.	.	.
CCOC(=O)c1c(C)[nH]c(C(=O)CN2C(=O)NC(CC)(c3ccccc3)C2=O)c1C (stereo not given)	.	.	.	.	.
COc1ccc(C(=O)N2CCc3ccc(NC(=O)c4ccccn4)cc3C2)cc1F	/	/	.	.	/
Cn1ccnc1C1CCCCN1C(=O)c1cc(COc2ccc(F)cc2Cl)on1 (stereo not given)	.	.	-7.44	.	.
CCN(CC)CCNC(=O)c1c(C)n(-c2ccccc2)c2cc(Br)c(OC)cc12	.	.	.	.	-7.3
COc1ccc(/C=C2\Oc3cc(OCC(=O)N4CCC[C@H]4C(=O)O)ccc3C2=O)c(OC)c1	.	.	.	.	.
C#CCSc1nnc(-c2ccc(C)cc2)o1	.	.	.	.	.

Screens as filed in PubChem BioAssay.
